# ChEMBL document CHEMBL3861989, “Amending HIV Drugs: A Novel Small-Molecule Approach To Target Lupus Anti-DNA Antibodies” (J Med Chem, 2016)
# Calls of active or inactive are those of the source. The calls are words filed in the database; no cut-off is given here.
# How the values were obtained:
# [1] = (§1) Binding affinity to mouse anti-dsDNA monoclonal antibody R4A assessed as inhibition of RA4 binding to DWEYS peptide preincubated for 1 hr followed by DWEYS peptide addition measured after 1 hr by ELISA
# Outline: (§2)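 Competitive ELISA: plates coated with DWEYS peptide overnight at 37 °C uncovered, blocked 3% BSA/PBS 1 h 37 °C. Compounds at varying concentrations preincubated with R4A (20 µg/mL) 1 h 37 °C, then added to washed wells 1 h 37 °C. Detection with alkaline phosphatase anti-mouse IgG (1:1000, 1 h RT), pNPP substrate 30–60 min, absorbance 405 nm.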
# Mus musculus [2] = organism: Mus musculus; experiment: as §1; outline: as §2
# Mus musculus [3] = experiment: Toxicity in CD-1 mouse assessed as tissue abnormalities administered daily for 1 week; type: organism-based; settings: in vivo, 168 h
# Mus musculus [4] = experiment: Toxicity in CD-1 mouse assessed as behavioral changes administered daily for 1 week; type: organism-based; settings: in vivo, 168 h
# Mus musculus [5] = organism: Mus musculus; experiment: Neuroprotective activity in C57BL/6 mouse assessed as inhibition of R4A-induced hippocampal neuron apoptosis at 50 uM pretreated to mouse followed by R4A injection measured after 1 day by TUNEL assay; type: functional
# Outline: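 Male C57BL/6 mice (30–34 g) anesthetized with 2.5% avertin ip. R4A (20 µg/mL) preincubated with vehicle or compound (50 µM) and injected stereotaxically (2 µL) into dorsal hippocampus CA1.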
# Mus musculus [6] = organism: Mus musculus; experiment: Binding affinity to mouse anti-dsDNA monoclonal antibody R4A assessed as inhibition of RA4 binding to mouse kidney glomeruli antigens by measuring suppression of antibody deposition in kidney glomeruli at 50 uM preincubated for 1 hr followed by glomeruli addition by fluorescence microscopic analysis
# Outline: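 Murine glomeruli isolated and adhered to glass slides. R4A (20 µg/mL) preincubated with compound (50 µM) 1 h at 37 °C, then applied to glomeruli 1 h at room temperature. Bound antibody detected with FITC-conjugated anti-mouse IgG, PBS washes, fluorescence imaging.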
# Mus musculus [7] = organism: Mus musculus; experiment: Binding affinity to mouse anti-dsDNA monoclonal antibody R4A assessed as inhibition of RA4 binding to DWEYS peptide at 5 to 50 uM preincubated for 1 hr followed by DWEYS peptide addition measured after 1 hr by ELISA; outline: as §2
# Mus musculus [8] = experiment: Toxicity in NZB/W F1 mouse systemic lupus erythematosus model assessed as prostration at 5 mg/kg/day, ip bid administered on day 1 at 22 weeks of age measured daily during compound dosing up to 34 weeks of age; type: organism-based; settings: in vivo
# Outline: (§3)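 Female NZB/W F1 mice from 22 weeks of age, before severe proteinuria, grouped by matched mean proteinuria and body weight (n = 10/group). Vehicle or compound at 5 mg kg−1 day−1 given ip twice daily. Body weight weekly, proteinuria every 2 weeks. Removal on ≥20% weight loss, prostration, or ≥3+ proteinuria two consecutive weeks; study end at 46 weeks.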
# Mus musculus [9] = experiment: Toxicity in NZB/W F1 mouse systemic lupus erythematosus model assessed as body weight loss at 5 mg/kg/day, ip bid administered on day 1 at 22 weeks of age measured daily during compound dosing up to 34 weeks of age; type: organism-based; settings: in vivo; outline: as §3
# Mus musculus [10] = experiment: Induction of delayed onset of systemic lupus erythematosus disease in NZB/W F1 mouse model at 5 mg/kg/day, ip bid administered on day 1 at 22 weeks of age measured daily during compound dosing up to 34 weeks of age; type: functional; outline: as §3
# Mus musculus [11] = experiment: Reduction in glomerular cellularity score in kidney of NZB/NZW F1 mouse systemic lupus erythematosus model at 5 mg/kg/day, ip bid administered on day 1 at 22 weeks of age measured daily during compound dosing at 60 weeks by conglomerate blinded analysis; type: functional, organism-based
# Outline: (§4)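 Female NZB/W F1 mice dosed ip twice daily (5 mg kg−1 day−1) from 22 weeks of age. Formalin-fixed, paraffin-embedded kidney sections stained with H&E and scored blind by one investigator, 0–3+ each for glomerular sclerosis, hypercellularity, crescents, interstitial nephritis and perivascular infiltrates. Combined scores assessed at 60 weeks.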
# Mus musculus [12] = experiment: Reduction in crescents score in kidney of NZB/NZW F1 mouse systemic lupus erythematosus model at 5 mg/kg/day, ip bid administered on day 1 at 22 weeks of age measured daily during compound dosing at 60 weeks by conglomerate blinded analysis; type: functional, organism-based; outline: as §4
# Mus musculus [13] = experiment: anti-DWEYS peptide reactivity in serum of NZB/NZW F1 mouse systemic lupus erythematosus model at 5 mg/kg/day, ip bid administered on day 1 to 71
# Mus musculus [14] = experiment: Reduction in interstitial inflammation score in kidney of NZB/NZW F1 mouse systemic lupus erythematosus model at 5 mg/kg/day, ip bid administered on day 1 at 22 weeks of age measured daily during compound dosing at 60 weeks by conglomerate blinded analysis; type: functional, organism-based; outline: as §4
# Mus musculus [15] = experiment: Inhibition of lymphocyte aggregation in kidney of NZB/NZW F1 mouse systemic lupus erythematosus model at 5 mg/kg/day, ip bid administered on day 1 at 22 weeks of age measured at 60 weeks by hematoxylin and eosin staining based assay; type: functional, organism-based; outline: as §4
# Mus musculus [16] = experiment: Inhibition of glomerulonephropathy in kidney of NZB/NZW F1 mouse systemic lupus erythematosus model at 5 mg/kg/day, ip bid administered on day 1 at 22 weeks of age measured at 60 weeks by hematoxylin and eosin staining based assay; type: functional, organism-based; outline: as §4
# Mus musculus [17] = experiment: Toxicity in CD-1 mouse assessed as drug tolerance at 1 mg/kg, iv as infusion or 10 mg/kg via oral gavage measured up to 60 mins for iv dosing or up to 240 mins for oral gavage; type: organism-based; settings: in vivo
# Mus musculus [18] = experiment: Inhibition of tubule dilation and casts in kidney of NZB/NZW F1 mouse systemic lupus erythematosus model at 5 mg/kg/day, ip bid administered on day 1 at 22 weeks of age measured at 60 weeks by hematoxylin and eosin staining based assay; type: functional, organism-based; outline: as §4
# Mus musculus [19] = experiment: Inhibition of IgG level in glomeruli of NZB/NZW F1 mouse systemic lupus erythematosus model at 5 mg/kg/day, ip bid administered on day 1 at 22 weeks of age; type: functional, organism-based
# Outline: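 Female NZB/W F1 mice dosed ip twice daily (5 mg kg−1 day−1) from 22 weeks of age. Formalin-fixed, paraffin-embedded terminal kidney sections from three representative mice per group stained for mouse IgG in glomeruli.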
# Mus musculus [20] = experiment: Reduction in glomerular sclerosis score in kidney of NZB/NZW F1 mouse systemic lupus erythematosus model at 5 mg/kg/day, ip bid administered on day 1 at 22 weeks of age measured daily during compound dosing at 60 weeks by conglomerate blinded analysis; type: functional, organism-based; outline: as §4
# Mus musculus [21] = experiment: Increase in disease free survival in NZB/W F1 mouse systemic lupus erythematosus model at 5 mg/kg/day, ip bid administered on day 1 at 22 weeks of age measured daily during compound dosing up to 34 weeks of age; type: functional, organism-based; outline: as §3
SMILES,IC50 [1] [µM],inhibition (Mus musculus [2]),inhibition (Mus musculus [6]),inhibition (Mus musculus [7]),Activity (Mus musculus [3]),Activity (Mus musculus [4]),other results
Cc1c(O)cccc1CN[C@@H](CSc1ccccc1)[C@H](O)CN1C[C@H]2CCCC[C@H]2C[C@H]1CNC(C)(C)C,7.27,Dose-dependent effect,Active,,Non-Toxic,Non-Toxic,inhibition (Mus musculus [5]): Active
CC(C)(C)NC[C@@H]1CNCCN1C[C@@H](O)C[C@H](CN[C@H]1c2ccccc2C[C@H]1O)Cc1ccccc1,42.7,,,,,,
Cc1cccc(C)c1OCC(=O)N[C@@H](Cc1ccccc1)[C@@H](O)C[C@H](Cc1ccccc1)NC(=O)[C@H](C(C)C)N1CCCNC1=O,,Dose-dependent effect,,Active,,,
CC(C)(C)NC[C@@H]1CC2CCCCC2CN1C[C@@H](O)[C@H](Cc1ccccc1)NC[C@H](CCN)NCC1Nc2ccccc2CC1O (stereo partly drawn),4.5,Dose-dependent effect,Active,,Non-Toxic,Non-Toxic,Activity (Mus musculus [8]): Non-Toxic; Activity (Mus musculus [9]): < 20%; Time (Mus musculus [10]): 26 - 36 weeks; Activity (Mus musculus [11]): Active; Activity (Mus musculus [12]): Active; inhibition (Mus musculus [13]): Active; inhibition (Mus musculus [5]): Active; Activity (Mus musculus [14]): Active; inhibition (Mus musculus [15]): Active; inhibition (Mus musculus [16]): Active; Activity (Mus musculus [17]): Non-Toxic; inhibition (Mus musculus [18]): Active; inhibition (Mus musculus [19]): Active; Activity (Mus musculus [20]): Active; Activity (Mus musculus [21]): Active
CC(C)(C)NC(=O)[C@@H]1CN(Cc2cccnc2)CCN1C[C@@H](O)C[C@@H](Cc1ccccc1)C(=O)N[C@H]1c2ccccc2C[C@H]1O,,,,Active,,,

# The next lines start with results.
IC50 [1] [µM],inhibition (Mus musculus [2]),inhibition (Mus musculus [6]),inhibition (Mus musculus [7]),SMILES,Activity (Mus musculus [3]),Activity (Mus musculus [4]),other results
2.08,Dose-dependent effect,Active,,CNCCCN[C@H](CN[C@@H](Cc1ccccc1)C[C@H](O)[C@H](Cc1ccccc1)NCCOc1c(C)cccc1C)C(C)C,Non-Toxic,Non-Toxic,
,Dose-dependent effect,Active,Active,Cc1c(O)cccc1C(=O)N[C@@H](CSc1ccccc1)[C@H](O)CN1C[C@H]2CCCC[C@H]2C[C@H]1C(=O)NC(C)(C)C,,,
